Results taken from ChEMBL document CHEMBL1921792, “Synthesis and anticonvulsant activity of trans- and cis-2-(2,6-dimethylphenoxy)-N-(2- or 4-hydroxycyclohexyl)acetamides and their amine analogs” (Bioorg Med Chem, 2011).
The source made the active and inactive calls. No cut-off for these calls is given here.

How the values were obtained:
[1] = Neurotoxicity in ip dosed mouse assessed as inability to maintain equilibrium on rotarod by rotarod test; type: toxicity, organism-based; details: in vivo
How it was run: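 Mice dosed ip with a suspension in 0.5% methylcellulose, then placed on a 1 inch knurled plastic rod rotating at 6 rpm. Toxicity = failure to keep equilibrium for at least 1 min in each of three trials.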

Mus musculus [2] = test: Anticonvulsant activity in mouse assessed as protection against maximal electric shock-induced seizures at 70 mg/kg, ip after 2 hrs; type: functional, organism-based; set-up: dose 70 mg/kg
How it was run: (§1)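 Time-to-peak-effect assay: MES protection read at 0.25–4 h after dosing. Mice ip (60–130 mg/kg), rats po (15 or 30 mg/kg) or ip (30 mg/kg). Groups of 4–8; result is protected/tested.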

Rattus norvegicus [3] = test: Neurotoxicity in rat assessed as neurological deficit at 30 mg/kg, po after 0.25 hrs […]; type: toxicity, organism-based; set-up: dose 30 mg/kg, route oral; details: in vivo
How it was run: (§2)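 Rats given the compound, suspended in 0.5% methylcellulose, by the stated route and dose. Neurological deficit was recorded at the listed times as ataxia and loss of placing response and muscle tone. Reported as number of rats showing toxicity/number tested.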

Mus musculus [4] = test: Anticonvulsant activity in mouse assessed as protection against maximal electric shock-induced seizures at 90 mg/kg, ip after 0.5 hrs; type: functional, organism-based; set-up: dose 90 mg/kg; how it was run: as §1
Mus musculus [5] = test: Anticonvulsant activity against subcutaneous pentylenetetrazole-induced seizures in mouse at 30 mg/kg, ip after 0.5 hrs; type: functional, organism-based; set-up: dose 30 mg/kg
How it was run: (§3)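 Phase I screen in mice. Compound given ip as a suspension in 0.5% methylcellulose, read at 30 min and 4 h. Pentylenetetrazole 85 mg/kg in 0.9% NaCl was injected sc into the posterior midline and animals watched ≥30 min. Protection meant no clonic spasm lasting ≥5 s. Groups of 1–8 animals; result is protected/tested.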

Rattus norvegicus [6] = test: Neurotoxicity in rat assessed as neurological deficit at 30 mg/kg, po after 0.5 hrs […]; type: toxicity, organism-based; set-up: dose 30 mg/kg, route oral; details: in vivo; how it was run: as §2
Rattus norvegicus [7] = test: Neurotoxicity in rat assessed as neurological deficit at 30 mg/kg, po after 2 hrs […]; type: toxicity, organism-based; set-up: dose 30 mg/kg, route oral; details: in vivo; how it was run: as §2
Mus musculus [8] = test: Anticonvulsant activity in mouse assessed as protection against maximal electric shock-induced seizures at 90 mg/kg, ip after 4 hrs; type: functional, organism-based; set-up: dose 90 mg/kg; how it was run: as §1
Mus musculus [9] = test: Anticonvulsant activity in mouse assessed as protection against maximal electric shock-induced seizures at 100 mg/kg, ip after 4 hrs; type: functional, organism-based; set-up: dose 100 mg/kg
How it was run: (§4)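 Phase I maximal electroshock screen in mice. Compound given ip as a suspension in 0.5% methylcellulose at 30, 100 or 300 mg/kg, tested at 30 min and 4 h. Small groups (1–8); result is number protected/number tested.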

Mus musculus [10] = test: Neurotoxicity in mouse assessed as inability to maintain equilibrium on rotarod at 300 mg/kg, ip after 4 hrs by rotarod test; type: toxicity, organism-based; set-up: dose 300 mg/kg, route intraperitoneal; details: in vivo
How it was run: (§5)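 Drug given ip to mice as a suspension in 0.5% methylcellulose. At the stated time after dosing, each mouse was placed on a 1 inch knurled rod turning at 6 rpm. Neurotoxicity = inability to stay balanced at least 1 min in each of three trials. Scored as animals toxic/animals tested in small groups.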

Mus musculus [11] = test: Anticonvulsant activity in mouse assessed as protection against maximal electric shock-induced seizures at 70 mg/kg, ip after 1 hr; type: functional, organism-based; set-up: dose 70 mg/kg; how it was run: as §1
Mus musculus [12] = test: Anticonvulsant activity in mouse assessed as protection against maximal electric shock-induced seizures at 30 mg/kg, ip after 0.5 hrs; type: functional, organism-based; set-up: dose 30 mg/kg; how it was run: as §4
Mus musculus [13] = test: Neurotoxicity in mouse assessed as inability to maintain equilibrium on rotarod at 90 mg/kg, ip after 24 hrs using rotarod test; type: toxicity, organism-based; set-up: dose 90 mg/kg, route intraperitoneal; details: in vivo; how it was run: as §5
Mus musculus [14] = test: Anticonvulsant activity in mouse assessed as protection against maximal electric shock-induced seizures at 60 mg/kg, ip after 0.25 hrs; type: functional, organism-based; set-up: dose 60 mg/kg; how it was run: as §1
Mus musculus [15] = test: Anticonvulsant activity in mouse assessed as protection against maximal electric shock-induced seizures at 30 mg/kg, ip after 4 hrs; type: functional, organism-based; set-up: dose 30 mg/kg; how it was run: as §4
Mus musculus [16] = test: Anticonvulsant activity in ip dosed mouse assessed as protection against maximal electric shock-induced seizures; type: functional; details: Mus musculus, ip; read-out: ED50
Mus musculus [17] = test: Anticonvulsant activity in mouse assessed as protection against maximal electric shock-induced seizures at 90 mg/kg, ip after 1 hr; type: functional, organism-based; set-up: dose 90 mg/kg; how it was run: as §1
Mus musculus [18] = test: Neurotoxicity in mouse assessed as inability to maintain equilibrium on rotarod at 30 mg/kg, ip after 0.5 hrs by rotarod test; type: toxicity, organism-based; set-up: dose 30 mg/kg, route intraperitoneal; details: in vivo; how it was run: as §5
Mus musculus [19] = organism: Mus musculus; test: Protective index, ratio of TD50 for neurotoxicity in mouse to ED50 for inhibition of maximal electroshock-induced seizures in mouse; type: functional
Mus musculus [20] = test: Neurotoxicity in mouse assessed as inability to maintain equilibrium on rotarod at 300 mg/kg, ip after 0.5 hrs by rotarod test; type: toxicity, organism-based; set-up: dose 300 mg/kg, route intraperitoneal; details: in vivo; how it was run: as §5
Mus musculus [21] = test: Anticonvulsant activity against subcutaneous pentylenetetrazole-induced seizures in mouse at 100 mg/kg, ip after 4 hrs; type: functional, organism-based; set-up: dose 100 mg/kg; how it was run: as §3
Mus musculus [22] = test: Anticonvulsant activity against subcutaneous pentylenetetrazole-induced seizures in mouse at 300 mg/kg, ip after 0.5 hrs; type: functional, organism-based; set-up: dose 300 mg/kg; how it was run: as §3
Mus musculus [23] = test: Neurotoxicity in mouse assessed as inability to maintain equilibrium on rotarod at 100 mg/kg, ip after 0.5 hrs by rotarod test; type: toxicity, organism-based; set-up: dose 100 mg/kg, route intraperitoneal; details: in vivo; how it was run: as §5
Mus musculus [24] = test: Anticonvulsant activity in mouse assessed as protection against maximal electric shock-induced seizures at 300 mg/kg, ip after 4 hrs; type: functional, organism-based; set-up: dose 300 mg/kg; how it was run: as §4
Mus musculus [25] = test: Anticonvulsant activity in mouse assessed as protection against maximal electric shock-induced seizures at 90 mg/kg, ip after 0.25 hrs; type: functional, organism-based; set-up: dose 90 mg/kg; how it was run: as §1
Rattus norvegicus [26] = test: Neurotoxicity in rat assessed as neurological deficit at 30 mg/kg, po after 4 hrs by rotarod test; type: toxicity, organism-based; set-up: dose 30 mg/kg, route oral; details: in vivo; how it was run: as §2
Mus musculus [27] = test: Neurotoxicity in mouse assessed as inability to maintain equilibrium on rotarod at 30 mg/kg, ip after 4 hrs by rotarod test; type: toxicity, organism-based; set-up: dose 30 mg/kg, route intraperitoneal; details: in vivo; how it was run: as §5
Rattus norvegicus [28] = test: Neurotoxicity in rat assessed as neurological deficit at 30 mg/kg, po after 1 hr […]; type: toxicity, organism-based; set-up: dose 30 mg/kg, route oral; details: in vivo; how it was run: as §2
Mus musculus [29] = test: Anticonvulsant activity in ip dosed mouse assessed as time to show peak effect of protection against maximal electric shock-induced seizures; type: functional; how it was run: as §1
Mus musculus [30] = test: Anticonvulsant activity in mouse assessed as protection against maximal electric shock-induced seizures at 70 mg/kg, ip after 0.5 hrs; type: functional, organism-based; set-up: dose 70 mg/kg; how it was run: as §1
Mus musculus [31] = test: Anticonvulsant activity against subcutaneous pentylenetetrazole-induced seizures in mouse at 300 mg/kg, ip after 4 hrs; type: functional, organism-based; set-up: dose 300 mg/kg; how it was run: as §3
Mus musculus [32] = test: Neurotoxicity in mouse assessed as inability to maintain equilibrium on rotarod at 100 mg/kg, ip after 4 hrs by rotarod test; type: toxicity, organism-based; set-up: dose 100 mg/kg, route intraperitoneal; details: in vivo; how it was run: as §5
Mus musculus [33] = test: Anticonvulsant activity in mouse assessed as protection against maximal electric shock-induced seizures at 300 mg/kg, ip after 0.5 hrs; type: functional, organism-based; set-up: dose 300 mg/kg; how it was run: as §4
Mus musculus [34] = test: Anticonvulsant activity against subcutaneous pentylenetetrazole-induced seizures in mouse at 30 mg/kg, ip after 4 hrs; type: functional, organism-based; set-up: dose 30 mg/kg; how it was run: as §3

## Cc1cccc(C)c1OCC(=O)N[C@H]1CCCC[C@@H]1O.O=C(O)C(O)C(O)C(=O)O
[1]
  TD50: 68.7 mg/kg
Mus musculus [2]
  Activity: inactive
Rattus norvegicus [3]
  Activity: Non-toxic
Mus musculus [4]
  Activity: Active
Mus musculus [5]
  Activity: inactive
Rattus norvegicus [6]
  Activity: Non-toxic
Rattus norvegicus [7]
  Activity: Non-toxic
Mus musculus [8]
  Activity: inactive
Mus musculus [9]
  Activity: inactive
Mus musculus [10]
  Activity: Non-toxic
Mus musculus [11]
  Activity: inactive
Mus musculus [12]
  Activity: inactive
Mus musculus [13]
  Activity: Non-toxic
Mus musculus [14]
  Activity: Active
Mus musculus [15]
  Activity: inactive
Mus musculus [16]
  ED50: 35.5 mg/kg
Mus musculus [17]
  Activity: inactive
Mus musculus [18]
  Activity: Non-toxic
Mus musculus [19]
  Ratio TD50/ED50: 1.937
Mus musculus [20]
  Activity: Non-toxic
Mus musculus [21]
  Activity: inactive
Mus musculus [22]
  Activity: inactive
Mus musculus [23]
  Activity: Non-toxic
Mus musculus [24]
  Activity: inactive
Mus musculus [25]
  Activity: Active
Rattus norvegicus [26]
  Activity: Non-toxic
Mus musculus [27]
  Activity: Non-toxic
Rattus norvegicus [28]
  Activity: Non-toxic
Mus musculus [29]
  Time: 0.25 h
Mus musculus [30]
  Activity: inactive
Mus musculus [31]
  Activity: inactive
Mus musculus [32]
  Activity: Non-toxic
Mus musculus [33]
  Activity: Active
Mus musculus [34]
  Activity: inactive
